The M2OR odorant receptor database

Each compound was assayed against T1, OR2W1 (Homo sapiens) (UniProt Q9Y3N9). Conditions: stereoisomer not certain.
T1 sequence (whole entry): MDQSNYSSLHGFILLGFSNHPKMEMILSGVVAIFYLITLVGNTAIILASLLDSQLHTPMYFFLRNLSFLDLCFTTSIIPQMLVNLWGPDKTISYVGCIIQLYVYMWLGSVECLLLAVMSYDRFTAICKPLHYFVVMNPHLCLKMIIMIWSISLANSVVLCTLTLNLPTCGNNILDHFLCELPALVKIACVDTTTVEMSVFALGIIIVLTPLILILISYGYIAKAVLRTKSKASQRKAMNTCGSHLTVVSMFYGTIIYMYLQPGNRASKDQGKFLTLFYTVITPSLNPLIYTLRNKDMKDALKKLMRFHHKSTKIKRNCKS
How it was run: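 Transient luciferase assays in mammalian cell lines were common, though methods varied by source. The values come from published papers and their supplementary material, with extra details from the original authors when needed. Responsive refers to a measured signal the original authors judged statistically different from baseline, and non-responsive (inactive) to the remainder.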
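Also: active if original authors judged signal statistically different from baseline.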

Row | SMILES | odorant receptor agonist call
1 | CCCCCC1=C(C)CCC1=O | active
2 | CCCCCC=O | inactive
3 | C=CCOC(=O)CCCCCC | inactive
4 | CCC(C(=O)O)c1ccccc1 (stereo not given) | inactive
5 | CCCC(C)=O | inactive
6 | CCCCCCCCC=CC=O | inactive
7 | CCC(=O)C(=O)CC | active
8 | CSCCC=O | inactive
9 | CCCC(=O)C(C)CC (stereo not given) | inactive
10 | C=Cc1ccc(OCCCCOc2ccc(C=C)cc2)cc1 | inactive
11 | CCCCCCCCC1CCC(=O)O1 (stereo not given) | inactive
12 | CC(=O)C(C)O (stereo not given) | inactive
13 | O=C(O)CCc1ccccc1 | inactive
14 | CCCCCC(=O)CC(C)=O | active
15 | CCC(C)C=O (stereo not given) | inactive
16 | CC(C)=CC1CC(C)CCO1 (stereo not given) | inactive
17 | Cc1cccc(O)c1 | inactive
18 | CCCCCCCCCCO | active

Row | SMILES | odorant receptor agonist call
19 | CCCCCCCO | active
20 | Cc1ccc(O)cc1 | inactive
21 | CC(=O)C1=NCCS1 | inactive
22 | COc1cc(C(=O)O)ccc1O | inactive
23 | CCC(C)c1nccnc1OC (stereo not given) | inactive
24 | CC(C)CCCCCCCCCCC=O | inactive
25 | CSC | inactive
26 | c1ccccc1 | inactive
27 | CCOC(C)=O | inactive
28 | CCCCCOC(=O)CCCCC | inactive
29 | CCCCCO | inactive
30 | CCCC(=O)C(C)=O | active
31 | CSCCCO | inactive
32 | C=CC(=O)CC | inactive
33 | CCOc1ccc2ccccc2c1 | active
34 | Cc1occc(=O)c1O | inactive
35 | CC=CC(=O)C1=C(C)C=CCC1(C)C | inactive
